According to ChEMBL document CHEMBL1138952 (Bioorg Med Chem Lett, 2006):
Each block holds one molecule with its values, some of them ahead of it.

Legend:
Coagulation factor X [1] = target: Coagulation factor X (Homo sapiens, UniProt P00742); assay: Binding affinity to human f10a
[2] = Activity in human plasma by aPTT assay; type: functional
Chymotrypsinogen B = Chymotrypsinogen B (Homo sapiens, UniProt P17538); assay: Binding affinity to chymotrypsin
[3] = target: Tissue-type plasminogen activator (Homo sapiens, UniProt P00750); assay: Binding affinity to tPA
[4] = target: Vitamin K-dependent protein C (Homo sapiens, UniProt P04070); assay: Binding affinity to aPC
Oryctolagus cuniculus [5] = assay: Inhibition of thrombus formation in rabbit arterio-venous shunt model at 4.6 umol/kg/h, iv; type: functional, organism-based
Trypsin = Trypsin (Homo sapiens, UniProt P07477+P07478+P35030); assay: Binding affinity to trypsin; type: protein assay
[6] = target: Urokinase-type plasminogen activator (Homo sapiens, UniProt P00749); assay: Binding affinity to urokinase
Coagulation factor X [7] = target: T1, Coagulation factor X (Oryctolagus cuniculus, UniProt O19045); assay: Binding affinity to rabbit f10a
T1 sequence (O19045 whole entry): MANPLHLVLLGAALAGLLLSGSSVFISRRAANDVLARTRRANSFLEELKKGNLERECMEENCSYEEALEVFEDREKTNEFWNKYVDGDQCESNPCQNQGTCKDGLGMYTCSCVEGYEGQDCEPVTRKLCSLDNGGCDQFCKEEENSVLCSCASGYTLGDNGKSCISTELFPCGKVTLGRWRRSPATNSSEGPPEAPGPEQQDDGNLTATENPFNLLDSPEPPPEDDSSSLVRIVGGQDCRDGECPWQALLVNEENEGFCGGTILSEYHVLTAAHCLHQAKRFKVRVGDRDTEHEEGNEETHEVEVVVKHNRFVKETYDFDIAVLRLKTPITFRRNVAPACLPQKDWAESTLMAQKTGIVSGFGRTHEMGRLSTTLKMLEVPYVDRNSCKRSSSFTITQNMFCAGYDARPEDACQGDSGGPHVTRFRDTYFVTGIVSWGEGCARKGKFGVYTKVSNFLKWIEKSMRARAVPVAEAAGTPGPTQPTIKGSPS

[8] = Protein binding in rabbit; type: ADME, Oryctolagus cuniculus; settings: plasma, read-out: PPB (converted)
Coagulation factor VII = target: T2, Coagulation factor VII (Homo sapiens, UniProt P08709); assay: Binding affinity to f7a
T2 sequence (P08709 whole entry): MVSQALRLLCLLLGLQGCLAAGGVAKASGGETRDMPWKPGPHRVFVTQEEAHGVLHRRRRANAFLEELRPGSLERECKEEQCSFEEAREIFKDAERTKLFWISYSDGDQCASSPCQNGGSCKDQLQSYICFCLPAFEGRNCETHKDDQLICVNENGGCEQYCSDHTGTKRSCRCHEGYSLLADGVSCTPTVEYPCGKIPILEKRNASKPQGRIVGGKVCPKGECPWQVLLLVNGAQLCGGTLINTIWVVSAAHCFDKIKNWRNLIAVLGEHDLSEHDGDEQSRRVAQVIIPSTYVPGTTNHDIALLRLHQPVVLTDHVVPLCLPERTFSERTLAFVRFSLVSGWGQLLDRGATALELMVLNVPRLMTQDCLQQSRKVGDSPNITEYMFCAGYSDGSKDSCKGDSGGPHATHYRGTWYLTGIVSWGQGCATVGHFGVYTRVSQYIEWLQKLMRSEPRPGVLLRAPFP

Plasminogen = Plasminogen (Homo sapiens, UniProt P00747); assay: Binding affinity to plasmin
Coagulation factor IX = Coagulation factor IX (Homo sapiens, UniProt P00740); assay: Binding affinity to f9a
Prothrombin = Prothrombin (Homo sapiens, UniProt P00734); assay: Binding affinity to thrombin
[9] = target: T3, Coagulation factor VII/tissue factor (Homo sapiens) (UniProt P08709+P13726); assay: Activity in human plasma by PT assay; type: functional, cell-free
Procedure, shortened: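 In vitro clotting assays (PT, aPTT) were run in human plasma.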

[10] = Clearance in dog at 0.5 mg/kg, iv and 0.2 mg/kg, po; type: ADME, organism-based, Canis lupus familiaris; settings: in vivo
[11] = (§1) Volume of distribution in dog at 0.5 mg/kg, iv and 0.2 mg/kg, po; type: ADME, organism-based, Canis lupus familiaris; settings: in vivo, read-out: Vdss
Procedure, shortened: (§2)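 Dogs received the compounds as TFA salts in a cassette (N-in-1) format, 0.5 mg/kg intravenously and 0.2 mg/kg orally (n = 2), and pharmacokinetic profiles were determined.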

[12] = Oral bioavailability in dog at 0.5 mg/kg, iv and 0.2 mg/kg, po; type: ADME, organism-based, Canis lupus familiaris; settings: in vivo; procedure, shortened: as §2
[13] = (§3) Half life in dog at 0.5 mg/kg, iv and 0.2 mg/kg, po; type: ADME, organism-based, Canis lupus familiaris; settings: in vivo; procedure, shortened: as §2
[14] = Apparent permeability in Caco-2 cells; type: ADME, cell-based; settings: human
[15] = target: T3, Coagulation factor VII/tissue factor (Homo sapiens); assay: Activity in rabbit plasma by PT assay; type: functional, cell-free; settings: Oryctolagus cuniculus, target entry is the homologue from another species
Oryctolagus cuniculus [16] = assay: Inhibition of thrombus formation in iv dosed rabbit arterio-venous shunt model; type: functional, organism-based
Canis familiaris [17] = assay: as §1; type: ADME, organism-based, Canis lupus familiaris; settings: in vivo; procedure, shortened: as §2
Canis familiaris [18] = assay: as §3; type: ADME, organism-based, Canis lupus familiaris; settings: in vivo; procedure, shortened: as §2

Coagulation factor X (Homo sapiens, UniProt P00742), sequence (P00742 41-179 limits assumed): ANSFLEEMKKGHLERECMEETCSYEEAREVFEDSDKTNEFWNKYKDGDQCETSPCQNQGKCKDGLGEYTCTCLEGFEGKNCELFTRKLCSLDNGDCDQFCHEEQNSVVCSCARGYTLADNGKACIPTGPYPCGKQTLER
Coagulation factor X (Homo sapiens, UniProt P00742), sequence (P00742 235-488 limits assumed): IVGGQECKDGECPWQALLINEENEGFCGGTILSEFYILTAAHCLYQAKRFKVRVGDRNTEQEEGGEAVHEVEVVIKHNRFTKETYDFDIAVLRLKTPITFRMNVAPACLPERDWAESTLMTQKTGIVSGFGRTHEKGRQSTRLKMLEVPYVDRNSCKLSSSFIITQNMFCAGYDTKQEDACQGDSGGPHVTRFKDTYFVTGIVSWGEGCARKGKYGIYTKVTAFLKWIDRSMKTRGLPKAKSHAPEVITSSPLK
Plasminogen, sequence (P00747 97-580 limits assumed): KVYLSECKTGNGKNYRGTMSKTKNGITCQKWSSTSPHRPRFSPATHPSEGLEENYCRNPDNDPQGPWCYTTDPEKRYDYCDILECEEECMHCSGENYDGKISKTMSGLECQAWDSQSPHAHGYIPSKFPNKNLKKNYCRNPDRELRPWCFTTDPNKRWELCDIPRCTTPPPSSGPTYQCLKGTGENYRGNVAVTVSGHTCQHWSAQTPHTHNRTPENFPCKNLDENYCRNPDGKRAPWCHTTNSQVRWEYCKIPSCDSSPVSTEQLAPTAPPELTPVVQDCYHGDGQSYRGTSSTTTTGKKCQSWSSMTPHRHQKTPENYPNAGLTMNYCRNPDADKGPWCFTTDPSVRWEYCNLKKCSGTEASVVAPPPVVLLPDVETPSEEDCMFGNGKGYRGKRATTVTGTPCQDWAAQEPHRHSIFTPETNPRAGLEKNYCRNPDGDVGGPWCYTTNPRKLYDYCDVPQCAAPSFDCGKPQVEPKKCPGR
Plasminogen, sequence (P00747 581-810 limits assumed): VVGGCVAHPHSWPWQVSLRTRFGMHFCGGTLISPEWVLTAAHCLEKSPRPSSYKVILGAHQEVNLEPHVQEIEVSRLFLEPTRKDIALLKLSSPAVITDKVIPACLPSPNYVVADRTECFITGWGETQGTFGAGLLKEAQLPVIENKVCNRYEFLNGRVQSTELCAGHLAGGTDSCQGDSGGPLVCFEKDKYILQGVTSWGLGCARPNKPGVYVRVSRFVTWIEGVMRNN
Tissue-type plasminogen activator, sequence (P00750 whole entry): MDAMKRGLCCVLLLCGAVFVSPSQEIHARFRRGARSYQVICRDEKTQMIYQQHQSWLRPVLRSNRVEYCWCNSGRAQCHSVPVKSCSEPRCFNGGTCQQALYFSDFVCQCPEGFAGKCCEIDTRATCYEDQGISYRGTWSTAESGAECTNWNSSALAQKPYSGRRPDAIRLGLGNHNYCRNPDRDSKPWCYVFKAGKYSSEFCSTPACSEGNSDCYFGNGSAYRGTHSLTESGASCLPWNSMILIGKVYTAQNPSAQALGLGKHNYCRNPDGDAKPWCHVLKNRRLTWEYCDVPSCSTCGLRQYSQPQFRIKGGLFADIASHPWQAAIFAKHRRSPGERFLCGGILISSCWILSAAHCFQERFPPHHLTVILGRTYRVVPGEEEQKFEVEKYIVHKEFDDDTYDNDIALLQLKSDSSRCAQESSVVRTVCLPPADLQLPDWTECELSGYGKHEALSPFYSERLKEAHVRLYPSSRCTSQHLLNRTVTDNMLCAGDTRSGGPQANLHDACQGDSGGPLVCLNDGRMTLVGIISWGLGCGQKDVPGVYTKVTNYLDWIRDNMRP
Vitamin K-dependent protein C, sequence (P04070 43-197 limits assumed): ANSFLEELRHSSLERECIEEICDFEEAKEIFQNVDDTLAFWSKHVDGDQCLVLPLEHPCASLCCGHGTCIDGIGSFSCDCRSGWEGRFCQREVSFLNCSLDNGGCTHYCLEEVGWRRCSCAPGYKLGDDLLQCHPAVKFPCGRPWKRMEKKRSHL
Vitamin K-dependent protein C, sequence (P04070 212-461 limits assumed): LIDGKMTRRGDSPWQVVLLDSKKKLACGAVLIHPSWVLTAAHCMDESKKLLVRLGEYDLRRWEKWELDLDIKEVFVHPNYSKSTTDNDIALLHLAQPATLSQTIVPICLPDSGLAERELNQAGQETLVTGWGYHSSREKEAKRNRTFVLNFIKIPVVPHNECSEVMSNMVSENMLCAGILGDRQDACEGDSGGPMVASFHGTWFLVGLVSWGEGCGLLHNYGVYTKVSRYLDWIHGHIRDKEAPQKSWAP
Chymotrypsinogen B, sequence (P17538 34-164 limits assumed, other chains not shown): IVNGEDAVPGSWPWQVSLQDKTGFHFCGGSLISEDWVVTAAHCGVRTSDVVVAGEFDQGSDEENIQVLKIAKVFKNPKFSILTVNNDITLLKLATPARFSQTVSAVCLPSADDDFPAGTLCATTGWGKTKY
Chymotrypsinogen B, sequence (P17538 167-263 limits assumed, other chains not shown): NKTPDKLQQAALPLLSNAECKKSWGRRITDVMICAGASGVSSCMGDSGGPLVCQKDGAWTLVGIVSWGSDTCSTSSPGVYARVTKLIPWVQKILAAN
Coagulation factor IX, sequence (P00740 47-191 limits assumed): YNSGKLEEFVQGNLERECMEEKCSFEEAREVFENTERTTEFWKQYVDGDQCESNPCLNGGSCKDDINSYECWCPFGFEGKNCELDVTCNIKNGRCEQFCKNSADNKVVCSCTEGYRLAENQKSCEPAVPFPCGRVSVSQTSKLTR
Coagulation factor IX, sequence (P00740 227-461 limits assumed): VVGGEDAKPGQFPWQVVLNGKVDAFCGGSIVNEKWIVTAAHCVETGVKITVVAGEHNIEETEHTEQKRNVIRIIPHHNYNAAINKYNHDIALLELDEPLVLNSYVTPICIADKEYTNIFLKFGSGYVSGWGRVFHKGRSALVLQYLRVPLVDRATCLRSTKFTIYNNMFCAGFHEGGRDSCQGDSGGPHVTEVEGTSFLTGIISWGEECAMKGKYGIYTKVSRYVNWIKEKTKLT

- Ki (Coagulation factor X [1]): 22 nM
SMILES: COc1ccc(-n2nc(CN)c3ncn(-c4ccc(-c5ccccc5S(N)(=O)=O)cc4)c(=O)c32)cc1

- Ki (Coagulation factor X [1]): 2.8 nM
- 2PT [9]: 62 µM
SMILES: COc1ccc(-n2nc(C(F)(F)F)c3c(C)nn(-c4ccc(-c5ccccc5CN5CCCC5)cc4)c(=O)c32)cc1
- 2aPTT [2]: 53 µM

- Ki (Coagulation factor X [1]): 45 nM
SMILES: CCOC(=O)c1nn(-c2ccc(OC)cc2)c2c(=O)n(-c3ccc(-c4ccccc4CO)cc3)cnc12

- Ki (Coagulation factor X [1]): 2.1 nM
SMILES: COc1ccc(-n2nc(C#N)c3ncn(-c4ccc(-c5ccccc5CN(C)C)cc4)c(=O)c32)cc1

- Ki (Coagulation factor X [1]): 3.8 nM
SMILES: CCOC(=O)c1nn(-c2ccc(OC)cc2)c2c(=O)n(-c3ccc(-c4ccccc4CN4CCCC4)cc3)cnc12
- 2aPTT [2]: 1.8 µM

- Ki (Coagulation factor X [1]): 2.8 nM
SMILES: COc1ccc(-n2nc(C(F)(F)F)c3c(C)nn(-c4ccc(-c5ccccc5S(N)(=O)=O)cc4)c(=O)c32)cc1

- Ki (Coagulation factor X [1]): 1.9 nM
SMILES: COc1ccc(-n2nc(C#N)c3ncn(-c4ccc(-c5ccccc5S(N)(=O)=O)cc4)c(=O)c32)cc1
- 2aPTT [2]: 5.8 µM

- Ki (Coagulation factor X [1]): 1.8 nM
SMILES: COc1ccc(-n2nc(C#N)c3nc(C)n(-c4ccc(-c5ccccc5CN(C)C)cc4)c(=O)c32)cc1

- 2PT [9]: 2.2 µM
- 2PT [15]: 1.8 µM
SMILES: COc1ccc(-n2nc(C(N)=O)c3ncn(-c4ccc(-c5ccccc5CN5CCCC5)cc4)c(=O)c32)cc1 [listing 1 of 2 here]

- Ki (Coagulation factor X [1]): 8.4 nM
SMILES: COc1ccc(-n2nc(C#N)c(N)c2C(=O)Nc2ccc(-c3ccccc3S(C)(=O)=O)cc2F)cc1

- Ki (Coagulation factor X [1]): 1.5 nM
- 2PT [9]: 3.6 µM
SMILES: COc1ccc(-n2nc(C(N)=O)c3ncn(-c4ccc(-c5ccccc5CN5CC[C@@H](O)C5)cc4)c(=O)c32)cc1
- 2aPTT [2]: 5 µM

- Ki (Chymotrypsinogen B): 7930 nM
- Ki [3]: > 33000 nM
- Ki [4]: > 76000 nM
- Ki (Trypsin): > 4200 nM
- Ki [6]: > 13000 nM
- Ki (Coagulation factor X [7]): 1 nM
- IC50 (Oryctolagus cuniculus [16]; Oryctolagus cuniculus): 1200 nM
- fraction unbound [8]: 0.23
- Ki (Coagulation factor VII): > 15000 nM
- Ki (Plasminogen): > 15000 nM
- Ki (Coagulation factor IX): > 41000 nM
- Ki (Prothrombin): 1600 nM
SMILES: COc1ccc(-n2nc(C(N)=O)c3ncn(-c4ccc(-c5ccccc5CN5CCCC5)cc4)c(=O)c32)cc1 [listing 2 of 2 here]
- 2aPTT [2]: 4 µM
- ID50 (Oryctolagus cuniculus [16]): 5.5 µmol/kg/h

- Vdss (Canis familiaris [17]): 5.3 L/kg
- fraction unbound [8]: 0.07
- 2PT [9]: 2.1 µM
- T1/2 (Canis familiaris [18]): 3.4 h
SMILES: CN(C)Cc1nccn1-c1ccc(NC(=O)c2cc(C(F)(F)F)nn2-c2ccc3onc(N)c3c2)c(F)c1.Cl [RAZAXABAN HYDROCHLORIDE]

- Ki (Coagulation factor X [1]): 1.8 nM
SMILES: COC(=O)c1nn(-c2ccc(OC)cc2)c2c(=O)n(-c3ccc(-c4ccccc4S(N)(=O)=O)cc3F)cnc12

- Ki (Coagulation factor X [1]): 3 nM
SMILES: COc1ccc(-n2nc(C#N)c3[nH]c(=O)n(-c4ccc(-c5ccccc5S(C)(=O)=O)cc4F)c(=O)c32)cc1
- 2aPTT [2]: 197 µM

- Ki (Coagulation factor X [1]): 2.8 nM
SMILES: COC(=O)c1nn(-c2ccc(OC)cc2)c2c(=O)n(-c3ccc(-c4ccccc4S(N)(=O)=O)cc3)cnc12
- 2aPTT [2]: 7.1 µM

More lines, now with the values behind:

SMILES: COc1ccc(-n2nc(C(F)(F)F)cc2C(=O)Nc2ccc(-c3ccccc3S(C)(=O)=O)cc2F)cc1
- 2aPTT [2]: 104 µM

SMILES: COc1ccc(-n2nc(C(N)=O)c3ncn(-c4ccc(-c5ccccc5CN5CCCC5)cc4F)c(=O)c32)cc1 [listing 1 of 2 here]
- Ki (Chymotrypsinogen B): 530 nM
- Ki [3]: > 33000 nM
- Ki [4]: > 76000 nM
- IC50 (Oryctolagus cuniculus [5]): > 1000 nM
- inhibition in vivo at 4.6 µmol/kg/h (Oryctolagus cuniculus [5]; iv): 33%
- Ki (Coagulation factor X [1]): 0.74 nM
- Ki (Trypsin): > 2500 nM
- Ki [6]: > 13000 nM
- Ki (Coagulation factor X [7]): 1.2 nM
- 2aPTT [2]: 3.9 µM
- fraction unbound [8]: 0.15
- Ki (Coagulation factor VII): > 15000 nM
- Ki (Plasminogen): > 15000 nM
- Ki (Coagulation factor IX): > 15000 nM
- Ki (Prothrombin): 1800 nM

SMILES: COc1ccc(-n2nc(C(N)=O)c3ncn(-c4ccc(-c5ccccc5S(N)(=O)=O)cc4F)c(=O)c32)cc1
- Ki (Coagulation factor X [1]): 1.2 nM
- 2aPTT [2]: 9.8 µM

SMILES: COc1ccc(-n2nc(C(N)=O)c3ncn(-c4ccc(-c5ccccc5S(N)(=O)=O)cc4)c(=O)c32)cc1
- Ki (Coagulation factor X [1]): 1.7 nM
- 2aPTT [2]: 8.7 µM

SMILES: COc1ccc(-n2nc(Cn3ncnn3)c3nc(C)n(-c4ccc(-c5ccccc5CN5CCCC5)cc4)c(=O)c32)cc1
- Ki (Coagulation factor X [1]): 1.9 nM
- 2aPTT [2]: 20.1 µM
- 2PT [9]: 6.5 µM

SMILES: COc1ccc(-n2nc(C(N)=O)c3ncn(-c4ccc(-c5ccccc5CN5CCCC5)cc4)c(=O)c32)cc1.O=C(O)C(F)(F)F
- clearance [10]: 9.17 mL/min/kg
- Vd [11]: 3.9 L/kg
- bioavailability [12]: 94%
- half-life [13]: 5.4 h
- Papp [14]: 12 ×10⁻⁶ cm/s

SMILES: COc1ccc(-n2nc(C(=O)O)c3ncn(-c4ccc(-c5ccccc5S(N)(=O)=O)cc4)c(=O)c32)cc1
- Ki (Coagulation factor X [1]): 38 nM

SMILES: COc1ccc(-n2nc(Cn3cnnn3)c3nc(C)n(-c4ccc(-c5ccccc5CN5CCCC5)cc4)c(=O)c32)cc1
- Ki (Coagulation factor X [1]): 1.4 nM

SMILES: COc1ccc(-n2nc(C(N)=O)c3ncn(-c4ccc(-c5ccccc5CN5CCCC5)cc4F)c(=O)c32)cc1 [listing 2 of 2 here]
- 2PT [9]: 3.4 µM
- 2PT [15]: 1.6 µM

SMILES: COc1ccc(-n2nc(C#N)c3ncn(-c4ccc(-c5ccccc5CN5CCCC5)cc4)c(=O)c32)cc1
- Ki (Chymotrypsinogen B): 2030 nM
- Ki [3]: > 33000 nM
- Ki [4]: 48700 nM
- Ki (Coagulation factor X [1]): 1.7 nM
- Ki (Trypsin): > 2500 nM
- Ki [6]: > 13000 nM
- Ki (Coagulation factor VII): > 15000 nM
- Ki (Plasminogen): > 15000 nM
- Ki (Coagulation factor IX): > 15000 nM
- Ki (Prothrombin): 1100 nM

SMILES: COc1ccc(-n2nc(C(N)=O)c3ncn(-c4ccc(-c5ccccc5CN5CCCC5)cc4F)c(=O)c32)cc1.O=C(O)C(F)(F)F
- clearance [10]: 12.7 mL/min/kg
- Vd [11]: 4.9 L/kg
- bioavailability [12]: 96%
- half-life [13]: 5.1 h
- Papp [14]: 15 ×10⁻⁶ cm/s

SMILES: COc1ccc(-n2nc(C#N)c3ncn(-c4ccc(-c5ccccc5CN5CCCC5)cc4)c(=O)c32)cc1.O=C(O)C(F)(F)F
- clearance [10]: 113 mL/min/kg
- Vd [11]: 75 L/kg
- bioavailability [12]: 77%
- half-life [13]: 8.3 h
- Papp [14]: 3.1 ×10⁻⁶ cm/s

SMILES: CCOC(=O)c1nn(-c2ccc(OC)cc2)c2c(=O)n(-c3ccc(-c4ccccc4CN4CCCC4)cc3F)cnc12
- Ki (Coagulation factor X [1]): 3.6 nM

SMILES: COc1ccc(-n2nc(Cn3ccnc3)c3nc(C)n(-c4ccc(-c5ccccc5CN5CCCC5)cc4)c(=O)c32)cc1
- Ki (Coagulation factor X [1]): 2.1 nM
